Tests used:
[1] = molecular target: T1, Adenosine receptor A3 (Homo sapiens, UniProt P0DMS8); assay: Displacement of [125I]ABMECA from human adenosine A3 receptor expressed in CHO cells
T1 sequence (P0DMS8 whole entry): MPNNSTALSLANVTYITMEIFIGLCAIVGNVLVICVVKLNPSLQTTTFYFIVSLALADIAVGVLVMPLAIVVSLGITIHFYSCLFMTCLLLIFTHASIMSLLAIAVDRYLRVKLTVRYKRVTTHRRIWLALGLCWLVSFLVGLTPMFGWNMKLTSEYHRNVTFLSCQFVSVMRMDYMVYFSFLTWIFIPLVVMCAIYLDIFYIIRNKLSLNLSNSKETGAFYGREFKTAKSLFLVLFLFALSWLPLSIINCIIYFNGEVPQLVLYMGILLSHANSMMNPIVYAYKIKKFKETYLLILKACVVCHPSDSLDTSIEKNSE

[2] = molecular target: Adenosine receptor A2a (Homo sapiens, UniProt P29274); assay: Displacement of [3H]CGS-21680 from human adenosine A2A receptor expressed in CHO cells; type: cell-based; parameters: concentration or dose not given beside the values
Chain of Adenosine receptor A2a (P29274 whole entry): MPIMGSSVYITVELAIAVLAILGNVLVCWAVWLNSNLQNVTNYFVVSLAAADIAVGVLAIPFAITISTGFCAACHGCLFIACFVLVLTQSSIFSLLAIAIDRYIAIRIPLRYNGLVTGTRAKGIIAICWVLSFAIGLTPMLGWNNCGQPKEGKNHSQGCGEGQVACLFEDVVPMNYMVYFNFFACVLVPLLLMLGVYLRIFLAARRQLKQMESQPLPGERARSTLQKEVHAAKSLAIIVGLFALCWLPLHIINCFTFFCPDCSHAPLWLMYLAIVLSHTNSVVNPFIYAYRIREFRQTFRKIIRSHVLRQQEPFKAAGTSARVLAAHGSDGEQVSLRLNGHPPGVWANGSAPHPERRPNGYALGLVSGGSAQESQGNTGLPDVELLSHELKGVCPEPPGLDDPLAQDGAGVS

[3] = molecular target: T2, Adenosine receptor A1 (Homo sapiens, UniProt P30542); assay: Displacement of [3H]CHA from human adenosine A1 receptor expressed in CHO cells; type: cell-based
T2 sequence (P30542 whole entry): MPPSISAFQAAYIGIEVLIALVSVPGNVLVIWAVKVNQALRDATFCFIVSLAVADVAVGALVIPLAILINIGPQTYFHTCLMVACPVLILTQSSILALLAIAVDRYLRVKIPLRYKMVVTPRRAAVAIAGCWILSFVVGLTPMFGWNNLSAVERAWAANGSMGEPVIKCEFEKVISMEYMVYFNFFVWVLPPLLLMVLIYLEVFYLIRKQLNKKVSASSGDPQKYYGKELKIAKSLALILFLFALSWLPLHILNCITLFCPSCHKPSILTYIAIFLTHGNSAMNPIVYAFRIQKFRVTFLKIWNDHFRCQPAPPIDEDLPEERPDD
Method in brief: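 Human A1 in CHO cell membranes, pretreated with adenosine deaminase 2 IU/mL for 30 min at 37 °C. 50 µg protein per assay incubated with 1 nM [³H]CHA and 6–8 agonist concentrations in 50 mM Tris-HCl pH 7.4 for 150 min at 25 °C. Nonspecific binding defined by 10 µM CHA. Separated by GF/B filtration, counted by scintillation. Ki from IC50 via Cheng–Prusoff.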

[4] = molecular target: T3, Adenosine receptor A2b (Homo sapiens, UniProt P29275); assay: Agonist activity at human adenosine A2B receptor expressed in CHO cells assessed as stimulation of cAMP production; type: functional, cell-based
T3 sequence (P29275 whole entry): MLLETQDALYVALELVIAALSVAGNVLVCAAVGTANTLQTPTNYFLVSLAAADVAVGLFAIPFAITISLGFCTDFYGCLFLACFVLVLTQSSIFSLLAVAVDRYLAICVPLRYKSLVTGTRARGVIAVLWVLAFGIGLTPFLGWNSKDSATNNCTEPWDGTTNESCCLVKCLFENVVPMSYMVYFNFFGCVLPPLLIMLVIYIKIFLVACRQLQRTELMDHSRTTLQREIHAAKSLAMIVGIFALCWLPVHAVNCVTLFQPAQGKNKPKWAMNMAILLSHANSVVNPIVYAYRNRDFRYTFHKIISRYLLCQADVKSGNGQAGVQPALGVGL
Method in brief: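 CHO cells stably expressing human A2B, grown in DMEM/F12 with 10% serum and G418, trypsinized and pelleted. 1 × 10⁶ cells/assay preincubated 10 min at 37 °C with adenosine deaminase 2 IU/mL and Ro 20-1724. Ligands at 1 nM–10 µM added for 5 min, stopped with cold 6% TCA, ether-extracted. cAMP read by [³H]cAMP competition protein binding. EC50 from sigmoid non-linear regression; 3–4 experiments in duplicate.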

Compound | Ki [1] [nM] | Activity [2] [%] | Ki [2] [nM] | Ki [3] [nM] | EC50 [4] [nM]
CCNC(=O)[C@H]1O[C@@H](n2cnc3c(Nc4ccc(OCC(=O)Nc5ccc(OC)cc5)cc4)nc(Cl)nc32)[C@H](O)[C@@H]1O | 101 | 27 | > 1000 | 50.4 | 360
CCNC(=O)[C@H]1O[C@@H](n2cnc3c(Nc4ccc(OCC(=O)Nc5ccc(OC)c(OC)c5)cc4)ncnc32)[C@H](O)[C@@H]1O | 53.2 | 30 | > 1000 | 7.7 | 45.4
CCNC(=O)[C@H]1O[C@@H](n2cnc3c(Nc4ccc(OCC(=O)Nc5ccc(Br)cc5)cc4)ncnc32)[C@H](O)[C@@H]1O | 36.4 | 26 | > 1000 | 3.5 | 10.5
CCNC(=O)[C@H]1O[C@@H](n2cnc3c(Nc4ccc(OCC(=O)Nc5ccc(I)cc5)cc4)ncnc32)[C@H](O)[C@@H]1O | 85.2 | 28 | > 1000 | 5.2 | 30.2
CCNC(=O)[C@H]1O[C@@H](n2cnc3c(Nc4ccc(OCC(=O)NCc5ccc(OC)cc5)cc4)ncnc32)[C@H](O)[C@@H]1O | 65.4 | 1 | > 1000 | 28.3 | 240
CCNC(=O)[C@H]1O[C@@H](n2cnc3c(Nc4ccc(OCC(=O)NCc5ccccc5)cc4)nc(Cl)nc32)[C@H](O)[C@@H]1O | 75.7 | 49 | > 1000 | 22.6 | 175
CCNC(=O)[C@H]1O[C@@H](n2cnc3c(Nc4ccc(OCC(=O)Nc5ccc(Cl)cc5)cc4)ncnc32)[C@H](O)[C@@H]1O | 34.2 | 35 | > 1000 | 3.1 | 12.3
CCNC(=O)[C@H]1O[C@@H](n2cnc3c(Nc4ccc(OCC(=O)NCc5ccccc5)cc4)ncnc32)[C@H](O)[C@@H]1O | 82.7 | 49 | > 1000 | 20.4 | 150
CCNC(=O)[C@H]1O[C@@H](n2cnc3c(Nc4ccc(OCC(=O)Nc5ccc6c(c5)OCO6)cc4)ncnc32)[C@H](O)[C@@H]1O | 81.4 | 5 | > 1000 | 8.4 | 35.5
CCNC(=O)[C@H]1O[C@@H](n2cnc3c(Nc4ccc(OCC(=O)Nc5ccccc5C(F)(F)F)cc4)ncnc32)[C@H](O)[C@@H]1O | 115 | 1 | > 1000 | 31.6 | 107
CCNC(=O)[C@H]1O[C@@H](n2cnc3c(Nc4ccc(OCC(=O)Nc5ccccc5)cc4)nc(Cl)nc32)[C@H](O)[C@@H]1O | 107 | 36 | > 1000 | 30.5 | 42.6

Next, values leading:

Ki [1] [nM] | Activity [2] [%] | Ki [2] [nM] | Ki [3] [nM] | EC50 [4] [nM] | Compound
95.8 | 46 | > 1000 | 30.8 | 302 | CCNC(=O)[C@H]1O[C@@H](n2cnc3c(Nc4ccc(OCC(=O)NC5CCCCC5)cc4)nc(Cl)nc32)[C@H](O)[C@@H]1O
25.3 | 42 | > 1000 | 4.7 | 32.4 | CCNC(=O)[C@H]1O[C@@H](n2cnc3c(Nc4ccc(OCC(=O)Nc5ccc(OC)cc5)cc4)ncnc32)[C@H](O)[C@@H]1O
42.3 | 37 | > 1000 | 11.2 | 32.3 | CCNC(=O)[C@H]1O[C@@H](n2cnc3c(Nc4ccc(OCC(=O)Nc5ccncc5)cc4)ncnc32)[C@H](O)[C@@H]1O
78.6 | 13 | > 1000 | 15.3 | 53.6 | CCNC(=O)[C@H]1O[C@@H](n2cnc3c(Nc4ccc(OCC(=O)Nc5cc(OC)cc(OC)c5)cc4)ncnc32)[C@H](O)[C@@H]1O
72.5 | 40 | > 1000 | 16.2 | 315 | CCNC(=O)[C@H]1O[C@@H](n2cnc3c(Nc4ccc(OCC(=O)NC5CCCCC5)cc4)ncnc32)[C@H](O)[C@@H]1O
38.4 | 45 | > 1000 | 8.5 | 7.3 | CCNC(=O)[C@H]1O[C@@H](n2cnc3c(Nc4ccc(OCC(=O)Nc5ccccc5)cc4)ncnc32)[C@H](O)[C@@H]1O
40.2 | 1 | > 1000 | 18.6 | 16.4 | CCNC(=O)[C@H]1O[C@@H](n2cnc3c(Nc4ccc(OCC(=O)Nc5ccc(C(C)(C)C)cc5)cc4)ncnc32)[C@H](O)[C@@H]1O
72.3 | 48 | > 1000 | 2.3 | 15.2 | CCNC(=O)[C@H]1O[C@@H](n2cnc3c(Nc4ccc(OCC(=O)Nc5ccc(F)cc5)cc4)ncnc32)[C@H](O)[C@@H]1O
320 | 1 | > 1000 | 77.5 | 300 | CCNC(=O)[C@H]1O[C@@H](n2cnc3c(Nc4ccc(OCC(=O)Nc5ccc(N6CCOCC6)cc5)cc4)ncnc32)[C@H](O)[C@@H]1O

From ChEMBL document CHEMBL1142924, “N(6)-[(hetero)aryl/(cyclo)alkyl-carbamoyl-methoxy-phenyl]-(2-chloro)-5'-N-ethylcarboxamido-adenosines: the first example of adenosine-related structures with potent agonist activity at the human A(2B) adenosine receptor” (Bioorg Med Chem, 2007)
